This passage reports ED50 and Ki results from ChEMBL document CHEMBL1127368, “Selective kappa-opioid agonists: synthesis and structure-activity relationships of piperidines incorporating on oxo-containing acyl group” (J Med Chem, 1994).

For test [1], the system named is Mus musculus. Put plainly: Tested for in vivo antinociceptive activity in mouse abdominal constriction assay. Format: functional. The settings on record: Abdomen. In a few lines:
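Mice of 20-35 g. Abdominal constriction induced with phenyl-p-benzoquinone. Ten animals per dose. ED50 with 95% confidence intervals obtained by regression analysis.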

Test [2] relates to Mus musculus. Put plainly: Tested for in vivo antinociceptive activity in mouse tail-flick assay. Format: functional. The method, boiled down: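 Tail-flick antinociception in mice of 20-35 g. Ten animals per dose. ED50 with 95% confidence intervals obtained by probit analysis.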
On the technique in general: Thermal pain tests record how soon the animal reacts.

Test [3] concerns Mus musculus. As to the kind of experiment: Tested for in vivo locomotor impairment/sedation in mouse rotarod test. Format: functional. In a few lines:
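Locomotor impairment/sedation measured on a rotarod in mice of 20-35 g. Ten animals per dose. ED50 with 95% confidence intervals obtained by regression analysis.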
For orientation: The rotarod test checks motor coordination on a turning rod.

For test [4], the target named is Kappa-type opioid receptor (Mus musculus, UniProt P33534). As to the kind of experiment: Evaluated for the binding affinity at kappa receptor.
Kappa-type opioid receptor, sequence (P33534 whole entry): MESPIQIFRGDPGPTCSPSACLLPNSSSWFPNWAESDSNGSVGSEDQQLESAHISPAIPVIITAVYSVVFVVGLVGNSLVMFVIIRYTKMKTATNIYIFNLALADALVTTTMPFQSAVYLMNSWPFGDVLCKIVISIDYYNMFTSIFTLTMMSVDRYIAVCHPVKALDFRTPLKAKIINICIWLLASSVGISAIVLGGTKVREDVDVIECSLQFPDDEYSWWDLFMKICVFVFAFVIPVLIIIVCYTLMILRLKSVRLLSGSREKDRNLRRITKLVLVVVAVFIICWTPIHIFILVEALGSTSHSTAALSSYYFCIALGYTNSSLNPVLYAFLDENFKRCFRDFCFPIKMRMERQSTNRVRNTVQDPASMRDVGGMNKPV
A further test deals with Mu-type opioid receptor (Mus musculus, UniProt P42866). As to the kind of experiment: Evaluated for the binding affinity at mu receptor.
Mu-type opioid receptor, sequence (P42866 whole entry): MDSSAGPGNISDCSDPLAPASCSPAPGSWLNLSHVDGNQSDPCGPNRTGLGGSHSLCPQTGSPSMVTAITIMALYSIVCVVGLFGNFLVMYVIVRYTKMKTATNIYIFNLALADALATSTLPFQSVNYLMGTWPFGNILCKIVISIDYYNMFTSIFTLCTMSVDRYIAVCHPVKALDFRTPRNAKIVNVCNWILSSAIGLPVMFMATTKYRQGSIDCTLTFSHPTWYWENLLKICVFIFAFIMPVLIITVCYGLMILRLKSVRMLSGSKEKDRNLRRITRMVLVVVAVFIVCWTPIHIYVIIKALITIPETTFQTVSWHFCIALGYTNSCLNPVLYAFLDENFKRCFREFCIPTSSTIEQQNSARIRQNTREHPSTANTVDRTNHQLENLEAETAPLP
Test [5] has as its target Delta-type opioid receptor (Mus musculus, UniProt P32300). As to the kind of experiment: Evaluated for the binding affinity at delta receptor.
For test [6], the system named is Rattus norvegicus. As to the kind of experiment: Tested for in vivo antinociceptive activity in rat abdominal constriction. Format: functional. The settings on record: Abdomen. The method, boiled down:
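Male SD rats, 180-350 g. Abdominal constriction induced with phenyl-p-benzoquinone. Ten animals per dose. ED50 with 95% confidence intervals obtained by probit analysis.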

Test [7] relates to Rattus norvegicus. As to the kind of experiment: Tested for in vivo locomotor impairment/sedation in rat rotarod. Format: functional. The method, boiled down:
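Male SD rats, 180-350 g. Trained in six 5-min sessions over 2 days. Rotarod accelerated from 3 to 30 rpm across five sessions. Ten animals per dose. ED50 with 95% confidence intervals obtained by regression analysis.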

Test [8] has as its target Sigma non-opioid intracellular receptor 1 (Mus musculus, UniProt O55242). As to the kind of experiment: Evaluated for the binding affinity at sigma receptor.
Test [9] concerns Rattus norvegicus. Put plainly: Tested for in vivo antinociceptive activity in rat abdominal constriction assay. The following applies: Abdomen.

Sigma non-opioid intracellular receptor 1, sequence (O55242 whole entry): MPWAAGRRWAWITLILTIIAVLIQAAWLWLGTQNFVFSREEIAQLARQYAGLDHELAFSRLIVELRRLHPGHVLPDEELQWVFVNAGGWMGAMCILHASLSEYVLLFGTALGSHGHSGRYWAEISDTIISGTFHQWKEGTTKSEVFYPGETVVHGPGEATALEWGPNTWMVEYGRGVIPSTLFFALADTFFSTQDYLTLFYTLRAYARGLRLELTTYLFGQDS
Delta-type opioid receptor, sequence (P32300 whole entry): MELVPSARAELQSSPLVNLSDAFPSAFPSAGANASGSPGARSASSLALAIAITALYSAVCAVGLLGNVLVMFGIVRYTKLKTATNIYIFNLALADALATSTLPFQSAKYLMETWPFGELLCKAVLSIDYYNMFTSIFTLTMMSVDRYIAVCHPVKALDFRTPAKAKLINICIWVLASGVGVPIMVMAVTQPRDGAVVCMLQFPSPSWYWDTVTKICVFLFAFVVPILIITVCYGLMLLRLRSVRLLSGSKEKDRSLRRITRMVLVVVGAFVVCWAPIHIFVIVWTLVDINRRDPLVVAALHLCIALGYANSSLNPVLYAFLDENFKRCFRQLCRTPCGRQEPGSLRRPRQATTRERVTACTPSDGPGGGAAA

Regarding `C=CCN(C)C[C@@H]1CCCCN1C(=O)Cc1ccc2c(c1)CCCC2=O`, the ED50 was determined as 0.37 µmol/kg in the test with Mus musculus [1], 3.42 µmol/kg with Mus musculus [2] and 8.66 µmol/kg in the test on Mus musculus [3]. For the same compound, the Ki in test [4] stood at 19.2 nM.

On to `O=C1CCCc2cc(CC(=O)N3CCCC[C@H]3CN3CCCC3)ccc21`, for which the ED50 in the test on Mus musculus [1] came out at 0.35 µmol/kg; with Mus musculus [2], 0.59 µmol/kg. For the same compound, the Ki in test [4] was found to be 7.6 nM.

As to `CCCN(C)C[C@@H]1CCCCN1C(=O)Cc1ccc2c(c1)CCCC2=O`, the values for the ED50 in the test with Mus musculus [1], with Mus musculus [2] and in the test on Mus musculus [3] were 0.62 µmol/kg, 6.81 µmol/kg and 7.99 µmol/kg, respectively. Moreover, the affinity in [4], expressed as Ki, was 22.2 nM.

With `O=C(Cc1ccc2c(c1)CCCC2)N1CCCC[C@H]1CN1CCCC1`, the ED50 came to 0.57 µmol/kg in the test on Mus musculus [1] and 2.67 µmol/kg in the test with Mus musculus [2]. Further, the Ki in [4] turned out to be 0.81 nM.

`CC(C)N(C)C[C@@H]1CCCCN1C(=O)Cc1ccc2c(c1)CCCC2=O`: the ED50 in the test with Mus musculus [1] was 0.22 µmol/kg; with Mus musculus [2], 1.2 µmol/kg; with Mus musculus [3] it was 1.02 µmol/kg. This compound also showed a Ki in [4] of 4.07 nM.

`O=C1CCCc2ccc(CC(=O)N3CCCC[C@H]3CN3CCCC3)cc21`: the ED50 in the test on Mus musculus [1] is approximately 1 µmol/kg; in the test on Mus musculus [2], more than 3 µmol/kg. In addition, in test [4], the affinity, expressed as Ki, was 5.61 nM.

`CCN(C)C[C@@H]1CCCCN1C(=O)Cc1ccc2c(c1)CCCC2=O`: the ED50 in the test with Mus musculus [1] was determined as 0.18 µmol/kg; with Mus musculus [2] it was 1.77 µmol/kg; with Mus musculus [3], 2.3 µmol/kg. The Ki in test [4] worked out at 10.3 nM.

With `CN(C[C@@H]1CCCCN1C(=O)Cc1ccc2c(c1)CCCC2=O)C1CCCC1`, the ED50 with Mus musculus [1] amounted to 0.55 µmol/kg; in the test with Mus musculus [2], 6.34 µmol/kg; with Mus musculus [3] it was 10 µmol/kg. The compound further yielded a Ki in test [4] of 20 nM.

Turning to `CCN(CC)C[C@@H]1CCCCN1C(=O)Cc1ccc2c(c1)CCCC2=O`, the ED50 with Mus musculus [1] stood at 1.2 µmol/kg; with Mus musculus [2], 12.6 µmol/kg; in the test with Mus musculus [3], 23.7 µmol/kg. In test [4], this compound gave a Ki of 80.3 nM.

Turning to `CN(C)C[C@@H]1CCCCN1C(=O)Cc1ccc2c(c1)CCCC2=O`, the ED50 in the test with Mus musculus [1] amounted to 0.47 µmol/kg; with Mus musculus [2] it was 2.15 µmol/kg; with Mus musculus [3] it was 5.1 µmol/kg; in the test with Rattus norvegicus [6], 0.73 µmol/kg; in the test with Rattus norvegicus [7], 26.5 µmol/kg. Also, the Ki was 6790 nM on Mu-type opioid receptor, 47 nM in [4], more than 100 nM in test [5] and 1210 nM in test [8].

Consider `CN(C[C@@H]1CCCCN1C(=O)Cc1ccc2c(c1)CCCC2=O)C1CC1`, for which the figures for the 50% effective dose (ED50) in the test with Mus musculus [1], with Mus musculus [2] and with Mus musculus [3] were 0.4 µmol/kg, 7.85 µmol/kg and 13.7 µmol/kg, respectively. In test [4], this compound gave a Ki of 52.1 nM.

Take `CN(CC1CC1)C[C@@H]1CCCCN1C(=O)Cc1ccc2c(c1)CCCC2=O`: the ED50 in the test with Mus musculus [1] is 1.36 µmol/kg; with Mus musculus [2] it was 16.5 µmol/kg; in the test with Mus musculus [3], 16.6 µmol/kg. Further, the inhibitory constant (Ki) in [4] was 30.4 nM.

Regarding `C#CCN(C)C[C@@H]1CCCCN1C(=O)Cc1ccc2c(c1)CCCC2=O`, the ED50 in the test on Mus musculus [1] worked out at 0.16 µmol/kg; in the test with Mus musculus [2], 5.11 µmol/kg; in the test on Mus musculus [3], 4.12 µmol/kg. This compound also yielded a Ki in test [4] of 6.24 nM.

`O=C1CCCCc2cc(CC(=O)N3CCCC[C@H]3CN3CCCC3)ccc21`: the ED50 in the test on Mus musculus [1] was more than 1.5 µmol/kg; with Mus musculus [2], more than 3 µmol/kg. The same compound had a Ki in test [4] of 5.44 nM.

For `CN(C[C@@H]1CCCCN1C(=O)Cc1ccc2c(c1)CCCC2=O)C(C)(C)C`, the ED50 with Mus musculus [2] was more than 30 µmol/kg. In test [4], this compound gave a Ki of more than 100 nM.

As to `CN(C[C@@H]1CCCCN1C(=O)Cc1ccc2c(c1)CCCC2=O)C1CCC1`, the ED50 with Mus musculus [1] is 0.34 µmol/kg; with Mus musculus [2], 1.45 µmol/kg; in the test on Mus musculus [3], 3.32 µmol/kg. Further, in test [4], affinity was put at a Ki of 34.8 nM.

In the case of `O=C1CCc2cc(CC(=O)N3CCCC[C@H]3CN3CCCC3)ccc21`, the ED50 was more than 1.5 µmol/kg in the test with Mus musculus [1] and more than 30 µmol/kg in the test with Mus musculus [2]. In test [4], this compound gave a Ki of 7.93 nM.

Regarding `O=C1CCCc2sc(CC(=O)N3CCCC[C@H]3CN3CCCC3)cc21`, the ED50 in the test on Mus musculus [1] was determined as 1.41 µmol/kg; with Mus musculus [2], 13.5 µmol/kg. In test [4], this compound showed a Ki of 6.54 nM.

As for `O=C(Cc1ccc(C(F)(F)F)cc1)N1CCCC[C@H]1CN1CCCC1`, the ED50 in the test on Mus musculus [1] is 0.1 µmol/kg; with Mus musculus [2] it was 0.32 µmol/kg; in the test on Mus musculus [3], 0.28 µmol/kg; in the test with Rattus norvegicus [6], 0.11 µmol/kg; with Rattus norvegicus [7] it was 0.35 µmol/kg. The compound further gave a Ki in [4] of 0.64 nM.

`CN1CC[C@]23c4c5ccc(O)c4O[C@H]2[C@@H](O)C=C[C@H]3[C@H]1C5` [MORPHINE]: the ED50 came out at 1.34 µmol/kg in the test with Mus musculus [1], 9.8 µmol/kg in the test with Mus musculus [2] and 0.86 µmol/kg in the test on Rattus norvegicus [9].

For orientation: ED50 means the dose at which the effect has come halfway, by size or by number of responders. Low values mean an effect at a small dose, high ones a need for a large dose. In general, Ki refers to a dissociation constant, usually derived from enzyme kinetics or from competition with a known ligand. Read a low Ki as higher affinity.
